Counter-ions that a name gives are not always drawn.

The subject of one series is PC-3. In words: Cytotoxicity against human PC3 cells after 48 hrs by MTT assay. Format: functional, cell-based. A digest of the protocol: (§1)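 Cells seeded and allowed to adhere at 37 °C in a CO2 incubator, then exposed for 48 h to 0.0001, 0.0005, 0.001, 0.005, 0.01, 0.05 or 0.1 mmol·L−1 compound. MTT (5%) added for a further 4 h, absorbance read at 570 nm.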
Another series has as its system MCF7. Briefly: Cytotoxicity against human MCF7 cells after 48 hrs by MTT assay. Format: functional, cell-based. Conditions: MCF7, 48 h; call rule not given here. In outline:
as §1

The nature of series [1]: Therapeutic index, ratio of IC50 for human lymphocytes to EC50 for Human immunodeficiency virus 1 NL4-3. The conditions noted are these: read-out: TI.
The next series concerns MT4. In words: Cytotoxicity against human MT4 lymphocytes after 48 hrs by MTT assay. Format: cell-based. For orientation: Tetrazolium assays rely on reduction of a dye to a coloured formazan, in cell work by metabolically active cells.
For series [2], the target named is T1, Glycogen phosphorylase, muscle form (Oryctolagus cuniculus, UniProt P00489).
T1 sequence (P00489 whole entry): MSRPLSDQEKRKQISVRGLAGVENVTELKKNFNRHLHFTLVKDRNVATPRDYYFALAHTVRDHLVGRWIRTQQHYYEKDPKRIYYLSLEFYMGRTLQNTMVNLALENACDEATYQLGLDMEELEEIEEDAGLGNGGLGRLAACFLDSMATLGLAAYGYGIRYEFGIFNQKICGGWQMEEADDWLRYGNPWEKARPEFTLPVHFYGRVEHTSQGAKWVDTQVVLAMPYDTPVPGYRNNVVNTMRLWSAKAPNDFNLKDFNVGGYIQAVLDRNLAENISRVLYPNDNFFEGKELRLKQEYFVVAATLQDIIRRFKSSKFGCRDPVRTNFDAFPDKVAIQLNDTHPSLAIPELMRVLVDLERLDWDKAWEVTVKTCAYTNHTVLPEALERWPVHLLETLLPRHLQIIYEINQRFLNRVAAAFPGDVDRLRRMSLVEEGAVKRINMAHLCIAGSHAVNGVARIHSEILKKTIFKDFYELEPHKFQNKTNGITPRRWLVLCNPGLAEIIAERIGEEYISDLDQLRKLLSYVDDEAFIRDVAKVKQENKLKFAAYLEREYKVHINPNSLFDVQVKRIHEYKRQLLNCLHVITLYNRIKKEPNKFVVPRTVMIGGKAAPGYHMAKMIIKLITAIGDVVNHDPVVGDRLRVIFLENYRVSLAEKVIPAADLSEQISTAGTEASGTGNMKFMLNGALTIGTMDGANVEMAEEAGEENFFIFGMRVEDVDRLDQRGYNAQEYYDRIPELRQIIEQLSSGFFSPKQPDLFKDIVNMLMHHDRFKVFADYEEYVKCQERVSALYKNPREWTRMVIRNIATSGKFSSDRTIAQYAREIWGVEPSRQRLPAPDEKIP
In words: Inhibition of rabbit muscle glycogen phosphorylase a.

The next series deals with BGC-823. Briefly: Cytotoxicity against human BGC823 cells after 48 hrs by MTT assay. Format: functional, cell-based. A digest of the protocol: as §1
A further series has as its system A549. Briefly: Cytotoxicity against human A549 cells after 48 hrs by MTT assay. Format: functional, cell-based. The conditions noted are these: A549, 48 h. In outline: as §1
Series [3] concerns Human immunodeficiency virus 1. In words: Antiviral activity against Human immunodeficiency virus 1 NL4-3 infected in MT4 lymphocytes assessed as p24 antigen level by ELISA. Format: functional, organism-based. In outline: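 HIV-1 NL4-3 variants at MOI 0.01 infect MT-4 cells in a replication screening assay run in 96-well format.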
In a further series the test system is HeLa. Briefly: Cytotoxicity against human HeLa cells after 48 hrs by MTT assay. Format: functional, cell-based. A digest of the protocol:
as §1

The mark [4] stands for this setting: Homo sapiens, PC-3, 48 h, read-out: IC50.
The mark [5] stands for this setting: Homo sapiens, MT4, 48 h, read-out: IC50.
[6] abbreviates: Homo sapiens, BGC-823, 48 h, read-out: IC50.
Setting [7] is: Human immunodeficiency virus 1, NL4-3, read-out: EC50.
Setting [8] is: Homo sapiens, HeLa, 48 h, read-out: IC50.

Usually IC50 stands for the concentration that inhibits the measured activity by half. Broadly, the EC50 is the concentration at which the effect is half-maximal. `C=C(C)[C@@H]1CC[C@]2(C(=O)O)CC[C@]3(C)[C@H](CC[C@@H]4[C@@]5(C)[C@H](C(=O)O)[C@H](O)C(C)(C)[C@@H]5CC[C@]43C)[C@@H]12` [EPICEANOTHIC ACID]: the IC50 amounted to 19.7 µM in the series on PC-3 (setting [4]); 87.2 µM in the series on MCF7; 38.9 µM in the series with MT4 (setting [5]); 194 µM in [2] (read-out: IC50); 2.41 µM in the series with BGC-823 (setting [6]); 16.8 µM in the series on A549. Further, the selectivity ratio in [1] worked out at 2.49. Further, the 50% effective concentration (EC50) in series [3] (setting [7]) was determined as 15.6 µM.
`C=C(C)[C@@H]1CC[C@]2(COC(c3ccccc3)(c3ccccc3)c3ccccc3)CC[C@]3(C)[C@H](CC[C@@H]4[C@@]5(C)[C@H](C(=O)OC)[C@H](O)C(C)(C)[C@@H]5CC[C@]43C)[C@@H]12`: the IC50 entry was “Not Active” in the series with HeLa (hela); “Not Active” in the series with PC-3 (pc-3); 398 µM with MCF7; 20.1 µM in [2] (read-out: IC50); 770 µM in the series with A549.
For the compound `COc1cccc2c1C(=O)c1c(O)c3c(c(O)c1C2=O)C[C@@](O)(C(=O)CO)C[C@@H]3O[C@H]1C[C@H](N)[C@H](O)[C@H](C)O1` [DOXORUBICIN HYDROCHLORIDE], the IC50 in the series with PC-3 (setting [4]) came out at 0.68 µM; with MCF7, 1.65 µM; in the series on A549, 0.54 µM.
For the compound `C=C(C)[C@@H]1CC[C@]2(COC(c3ccccc3)(c3ccccc3)c3ccccc3)CC[C@]3(C)[C@H](CC[C@@H]4[C@@](C)(CC(=O)O)[C@H](C(C)(C)C(=O)O)CC[C@]43C)[C@@H]12`, the IC50 entry was “Not Active” in the series with HeLa (hela); 6.75 µM in the series with PC-3 (setting [4]); 560 µM in the series on MCF7; 0.21 µM in series [2] (read-out: IC50); “Not Active” in the series on BGC-823 (bgc-823); 136 µM in the series on A549.
For the compound `C=C(C)[C@@H]1CC[C@]2(COC(c3ccccc3)(c3ccccc3)c3ccccc3)CC[C@]3(C)[C@H](CC[C@@H]4[C@@](C)(CC(=O)OC)[C@H](C(C)(C)C(=O)OC)CC[C@]43C)[C@@H]12`, the IC50 was found to be 17.1 µM in the series on HeLa (setting [8]); 5.32 µM in the series on PC-3 (setting [4]); 374 µM in the series with MCF7; 2.87 µM in series [2] (read-out: IC50); 9.54 µM with BGC-823 (setting [6]); 996 µM in the series with A549.
With `C=C(C)[C@@H]1CC[C@]2(C(=O)O)CC[C@]3(C)[C@H](CC[C@@H]4[C@@]5(C)[C@H](C(=O)OC)[C@H](OC(C)=O)C(C)(C)[C@@H]5CC[C@]43C)[C@@H]12`, the IC50 is 56.7 µM in the series on HeLa (setting [8]); 10.8 µM in the series with PC-3 (setting [4]); 0.33 µM with MCF7; “Not Active” with MT4 (mt4); 46.4 µM in [2] (read-out: IC50); 7.64 µM in the series on BGC-823 (setting [6]). In addition, the IC50 with A549 came out at 0.89 µM. The 50% effective concentration (EC50) entry in [3] is recorded as “Not Active”.
For `C=C(C)[C@@H]1CC[C@]2(C=O)CC[C@]3(C)[C@H](CC[C@@H]4[C@@]5(C)[C@H](C(=O)OC)[C@H](OC(C)=O)C(C)(C)[C@@H]5CC[C@]43C)[C@@H]12`, the IC50 in the series on HeLa (setting [8]) is 105 µM; with PC-3 (setting [4]) it was 8.51 µM; in the series with MCF7, 32.5 µM; in the series on MT4 (mt4), “Not Active”; in [2] (read-out: IC50) it was 53.8 µM; with BGC-823 (setting [6]) it was 12.7 µM. Further, the IC50 in the series with A549 amounted to 194 µM. Also, in series [3], the EC50 entry is on record as “Not Active”.
Take `C=C(C)[C@@H]1CC[C@]2(COC(c3ccccc3)(c3ccccc3)c3ccccc3)CC[C@]3(C)[C@H](CC[C@@H]4[C@@]5(C)[C@H](C(=O)OC)[C@H](OC(C)=O)C(C)(C)[C@@H]5CC[C@]43C)[C@@H]12`: the IC50 entry is “Not Active” with HeLa (hela); “Not Active” in the series on PC-3 (pc-3); 565 µM in the series with MCF7; “Not Active” in the series with MT4 (mt4); 15.2 µM in [2] (read-out: IC50); “Not Active” in the series on BGC-823 (bgc-823). In the series with A549, this compound registered an IC50 of 892 µM. Besides, the EC50 result in series [3] is “Not Active”.
Turning to `C=C(C)[C@@H]1CC[C@]2(C(=O)O)CC[C@]3(C)[C@H](CC[C@@H]4[C@@]5(C)CC[C@H](OC(=O)CC(C)(C)C(=O)O)C(C)(C)[C@@H]5CC[C@]43C)[C@@H]12` [BEVIRIMAT], in [1], the selectivity ratio was determined as 185. Besides, the IC50 in the series with MT4 (setting [5]) is 15.2 µM. Also, in series [3] (setting [7]), the EC50 stood at 0.082 µM.
Consider `C=C(C)[C@@H]1CC[C@]2(CO)CC[C@]3(C)[C@H](CC[C@@H]4[C@@]5(C)CC[C@H](O)C(C)(C)[C@@H]5CC[C@]43C)[C@@H]12` [BETULIN], for which the IC50 result was “Not Active” in the series on MT4 (mt4) and 41.5 µM in series [2] (read-out: IC50). In addition, the EC50 entry in series [3] is given as “Not Active”.
Consider `C=C(C)[C@@H]1CC[C@]2(CO)CC[C@]3(C)[C@H](CC[C@@H]4[C@@]5(C)[C@H](C(=O)OC)[C@H](OC(C)=O)C(C)(C)[C@@H]5CC[C@]43C)[C@@H]12`, for which the IC50 with PC-3 (setting [4]) was 66.3 µM; in the series with MCF7 it was 604 µM; in the series with MT4 (mt4), “Not Active”; in [2], “Not Active”; in the series with BGC-823 (setting [6]), 25.9 µM; in the series with A549, 62.9 µM. The EC50 entry in [3] is on record as “Not Active”.

Values taken from ChEMBL document CHEMBL1641550, “Efficient synthesis and biological evaluation of epiceanothic acid and related compounds” (Bioorg Med Chem Lett, 2011).
